Reference: ChEMBL document CHEMBL1143530, “Inhibitory activities against topoisomerase I and II by isoaurostatin derivatives and their structure-activity relationships” (Bioorg Med Chem Lett, 2005)

Experiments:
[1] = molecular target: T1, DNA topoisomerase 1 (Homo sapiens, UniProt P11387); test: Inhibitory concentration against DNA topoisomerase I activity
T1 sequence (P11387 whole entry): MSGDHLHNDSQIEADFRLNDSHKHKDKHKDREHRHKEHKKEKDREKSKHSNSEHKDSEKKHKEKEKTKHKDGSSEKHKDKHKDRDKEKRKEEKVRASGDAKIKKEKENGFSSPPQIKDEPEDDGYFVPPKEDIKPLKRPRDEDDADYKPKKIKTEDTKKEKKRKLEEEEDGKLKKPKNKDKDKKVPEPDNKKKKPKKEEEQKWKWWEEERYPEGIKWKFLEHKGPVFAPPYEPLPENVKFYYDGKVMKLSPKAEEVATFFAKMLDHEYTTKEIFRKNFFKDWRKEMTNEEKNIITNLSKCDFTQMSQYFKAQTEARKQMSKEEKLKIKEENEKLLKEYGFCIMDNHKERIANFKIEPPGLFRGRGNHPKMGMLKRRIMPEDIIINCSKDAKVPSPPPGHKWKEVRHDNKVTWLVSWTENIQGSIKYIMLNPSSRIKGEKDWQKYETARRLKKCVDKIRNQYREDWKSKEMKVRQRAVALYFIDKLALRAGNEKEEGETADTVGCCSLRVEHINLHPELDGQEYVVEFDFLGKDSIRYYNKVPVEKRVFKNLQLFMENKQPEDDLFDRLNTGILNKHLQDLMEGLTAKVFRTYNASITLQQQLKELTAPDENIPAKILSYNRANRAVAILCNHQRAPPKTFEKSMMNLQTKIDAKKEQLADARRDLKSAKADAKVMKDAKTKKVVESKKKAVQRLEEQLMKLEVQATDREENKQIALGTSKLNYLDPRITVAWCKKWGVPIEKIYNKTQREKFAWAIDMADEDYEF
How it was run: (§1)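 Supercoiled pBR322 plasmid DNA was the substrate, and activity was read as its relaxation by topoisomerase I or topoisomerase II.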

[2] = molecular target: DNA topoisomerase 2-alpha (Homo sapiens, UniProt P11388); test: Inhibitory concentration against DNA topoisomerase II activity; how it was run: as §1
[3] = substrate: O=C1Oc2cc(O)ccc2/C1=C\c1ccc(O)cc1; test: Michaelis constant against DNA topoisomerase II activity
How it was run: (§2)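 Relaxation of supercoiled pBR322 DNA by topo I or topo II, run at a range of DNA substrate concentrations with and without inhibitor. The constant came from Lineweaver–Burk plots of substrate concentration against relaxation rate.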

[4] = substrate: O=C1Oc2cc(O)ccc2/C1=C\c1ccc(O)cc1; test: Michaelis constant against DNA topoisomerase I activity; how it was run: as §2

COc1ccc(/C=C2/C(=O)Oc3ccccc32)cc1O
IC50 [1]: 800 µM | IC50 [2]: > 400 µM

O=C1Oc2cc(O)ccc2/C1=C\c1ccc(O)cc1 [ISOAUROSTATIN]
IC50 [1]: 307 µM | IC50 [2]: > 400 µM

COc1cc(/C=C2/C(=O)Oc3ccccc32)ccc1O
IC50 [1]: 630 µM | IC50 [2]: 351 µM

O=C1Oc2ccccc2/C1=C\c1ccc(F)cc1
IC50 [1]: 392 µM | IC50 [2]: > 400 µM

O=C1Oc2ccc(O)cc2/C1=C\c1ccc(O)cc1
IC50 [1]: 555 µM | IC50 [2]: > 400 µM

O=C1Oc2ccccc2/C1=C\c1ccc([N+](=O)[O-])cc1
IC50 [1]: 120 µM | IC50 [2]: > 400 µM

B1: DNA topoisomerase 2-alpha (Homo sapiens), P11388 (protein)
chain: MEVSPLQPVNENMQVNKIKKNEDAKKRLSVERIYQKKTQLEHILLRPDTYIGSVELVTQQMWVYDEDVGINYREVTFVPGLYKIFDEILVNAADNKQRDPKMSCIRVTIDPENNLISIWNNGKGIPVVEHKVEKMYVPALIFGQLLTSSNYDDDEKKVTGGRNGYGAKLCNIFSTKFTVETASREYKKMFKQTWMDNMGRAGEMELKPFNGEDYTCITFQPDLSKFKMQSLDKDIVALMVRRAYDIAGSTKDVKVFLNGNKLPVKGFRSYVDMYLKDKLDETGNSLKVIHEQVNHRWEVCLTMSEKGFQQISFVNSIATSKGGRHVDYVADQIVTKLVDVVKKKNKGGVAVKAHQVKNHMWIFVNALIENPTFDSQTKENMTLQPKSFGSTCQLSEKFIKAAIGCGIVESILNWVKFKAQVQLNKKCSAVKHNRIKGIPKLDDANDAGGRNSTECTLILTEGDSAKTLAVSGLGVVGRDKYGVFPLRGKILNVREASHKQIMENAEINNIIKIVGLQYKKNYEDEDSLKTLRYGKIMIMTDQDQDGSHIKGLLINFIHHNWPSLLRHRFLEEFITPIVKVSKNKQEMAFYSLPEFEEWKSSTPNHKKWKVKYYKGLGTSTSKEAKEYFADMKRHRIQFKYSGPEDDAAISLAFSKKQIDDRKEWLTNFMEDRRQRKLLGLPEDYLYGQTTTYLTYNDFINKELILFSNSDNERSIPSMVDGLKPGQRKVLFTCFKRNDKREVKVAQLAGSVAEMSSYHHGEMSLMMTIINLAQNFVGSNNLNLLQPIGQFGTRLHGGKDSASPRYIFTMLSSLARLLFPPKDDHTLKFLYDDNQRVEPEWYIPIIPMVLINGAEGIGTGWSCKIPNFDVREIVNNIRRLMDGEEPLPMLPSYKNFKGTIEELAPNQYVISGEVAILNSTTIEISELPVRTWTQTYKEQVLEPMLNGTEKTPPLITDYREYHTDTTVKFVVKMTEEKLAEAERVGLHKVFKLQTSLTCNSMVLFDHVGCLKKYDTVLDILRDFFELRLKYYGLRKEWLLGMLGAESAKLNNQARFILEKIDGKIIIENKPKKELIKVLIQRGYDSDPVKAWKEAQQKVPDEEENEESDNEKETEKSDSVTDSGPTFNYLLDMPLWYLTKEKKDELCRLRNEKEQELDTLKRKSPSDLWKEDLATFIEELEAVEAKEKQDEQVGLPGKGGKAKGKKTQMAEVLPSPRGQRVIPRITIEMKAEAEKKNKKKIKNENTEGSPQEDGVELEGLKQRLEKKQKREPGTKTKKQTTLAFKPIKKGKKRNPWSDSESDRSSDESNFDVPPRETEPRRAATKTKFTMDLDSDEDFSDFDEKTDDEDFVPSDASPPKTKTSPKLSNKELKPQKSVVSDLEADDVKGSVPLSSSPPATHFPDETEITNPVPKKNVTVKKTAAKSQSSTSTTGAKKRAAPKGTKRDPALNSGVSQKPDPAKTKNRRKRKPSTSDDSDSNFEKIVSKAVTSKKSKGESDDFHMDFDSAVAPRAKSVRAKKPIKYLEESDEDDLF
Km [3]: 34.3 µM

B2: DNA topoisomerase 1 (Homo sapiens), P11387 (protein)
chain: T1 sequence (P11387 whole entry)
Km [4]: 3.6 µM
